Measured values taken from ChEMBL document CHEMBL1136807, “CC-1065 analogues bearing different DNA-binding subunits: synthesis, antitumor activity, and preliminary toxicity study” (J Med Chem, 2003).

Legend:
[1] = tested on: Mus musculus; assay: Number of mice bearing L1210 leukemia that survived after 30 days, after administration of 100 […] compound; format: functional
Method in brief: (§1)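 In vivo antitumor test in mice bearing L1210 leukemia, read out as increase in life span (ILS). Body weight was monitored. The optimal dose was defined as the dose giving the best antitumor efficacy with body weight loss ≤15%.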

[2] = tested on: Mus musculus; assay: Increase in life span of mice bearing L1210 leukemia after administration of 45 […] compound; format: functional; method in brief: as §1
[3] = tested on: Mus musculus; assay: Number of mice bearing L1210 leukemia that survived after 30 days, after administration of 67 […] compound; format: functional; method in brief: as §1
[4] = tested on: Mus musculus; assay: Increase in life span of mice bearing L1210 leukemia after administration of 67 […] compound; format: functional; method in brief: as §1
[5] = tested on: Mus musculus; assay: Number of mice bearing L1210 leukemia that survived after 30 days, after administration of 45 µg/kg compound
[6] = tested on: Mus musculus; assay: Number of mice surviving on day 180 treated with 100 […] compound; 8/8; format: functional, organism-based
[7] = tested on: L1210; assay: Compound was tested in vitro against L1210 leukemia cells; format: functional, cell-based; conditions: Mus musculus
Method in brief: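 L1210 murine leukemia cells exposed to drug for 48 h; IC50 reported in nM.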

[8] = tested on: Mus musculus; assay: Days until first mouse died treated with 100 […] compound; no death; format: functional, organism-based
[9] = tested on: Mus musculus; assay: Weight change in mice bearing L1210 leukemia after administration of 45 […] compound; format: functional
[10] = tested on: Mus musculus; assay: Increase in life span of mice bearing L1210 leukemia after administration of 100 […] compound; format: functional; method in brief: as §1
[11] = tested on: Mus musculus; assay: Weight change in mice bearing L1210 leukemia after administration of 100 […] compound; format: functional
[12] = tested on: Mus musculus; assay: Weight change in mice bearing L1210 leukemia after administration of 67 […] compound; format: functional
[13] = tested on: Mus musculus; assay: Number of mice surviving on day 180 treated with 100 […] compound; 5/8; format: functional, organism-based
[14] = tested on: Mus musculus; assay: Days until first mouse died treated with 100 […] compound; format: functional
Method in brief: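 Delayed-toxicity study in non-tumor-bearing BDF1 mice: single ip dose given on day 0, then animals observed for up to 180 days. Recorded the day the first mouse died and the number of mice alive on day 180, with 6–8 mice per group.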

[15] = tested on: Mus musculus; assay: Increase in life span of mice bearing L1210 leukemia after administration of 498 […] compound; format: functional; method in brief: as §1
[16] = tested on: Mus musculus; assay: Weight change in mice bearing L1210 leukemia after administration of 620 […] compound; format: functional
[17] = tested on: Mus musculus; assay: Weight change in mice bearing L1210 leukemia after administration of 498 […] compound; format: functional
[18] = tested on: Mus musculus; assay: Number of mice bearing L1210 leukemia that survived after 30 days, after administration of 620 […] compound; format: functional; method in brief: as §1
[19] = tested on: Mus musculus; assay: Increase in life span of mice bearing L1210 leukemia after administration of 620 […] compound; format: functional; method in brief: as §1
[20] = tested on: Mus musculus; assay: Number of mice bearing L1210 leukemia that survived after 30 days, after administration of 498 µg/kg compound
[21] = tested on: Mus musculus; assay: Number of mice bearing L1210 leukemia that survived after 30 days, after administration of 298 […] compound; format: functional; method in brief: as §1
[22] = tested on: Mus musculus; assay: Weight change in mice bearing L1210 leukemia after administration of 298 […] compound; format: functional
[23] = tested on: Mus musculus; assay: Increase in life span of mice bearing L1210 leukemia after administration of 298 […] compound; format: functional; method in brief: as §1
[24] = tested on: Mus musculus; assay: Number of mice bearing L1210 leukemia that survived after 30 days, after administration of 30 ug/kg compound
[25] = tested on: Mus musculus; assay: Weight change in mice bearing L1210 leukemia after administration of 30 […] compound; format: functional
[26] = tested on: Mus musculus; assay: Increase in life span of mice bearing L1210 leukemia after administration of 30 […] compound; format: functional; method in brief: as §1
[27] = tested on: Mus musculus; assay: Number of mice surviving on day 180 treated with 100 […] compound; 7/7; format: functional, organism-based

## O=C(Nc1ccc2[nH]c(C(=O)N3CC(CCl)c4c3cc(O)c3ccccc43)cc2c1)c1cc2cc([N+](=O)[O-])ccc2o1 (racemic)
[1]
  Survivors: 0
[2]
  ILS at 45 mg/kg: 120%
[3]
  Survivors: 0
[4]
  ILS at 67 mg/kg: 147%
[5]
  Survivors: 0
[6]
  No. of mice: Mice surviving 8/8
[7]
  IC50: 0.44 nM
[8]
  Days: No death
[9]
  Weight change: 2%
[10]
  ILS at 100 mg/kg: 173%
[11]
  Weight change: -5%
[12]
  Weight change: -2%

## COc1ccc2[nH]c(C(=O)Nc3ccc4[nH]c(C(=O)N5CC(CCl)c6c5cc(O)c5ccccc65)cc4c3)cc2c1 (racemic)
[1]
  Survivors: 0
[13]
  No. of mice: Mice surviving 5/8
[2]
  ILS at 45 mg/kg: 93%
[3]
  Survivors: 0
[4]
  ILS at 67 mg/kg: 93%
[5]
  Survivors: 0
[7]
  IC50: 5.7 nM
[9]
  Weight change: 2%
[10]
  ILS at 100 mg/kg: 53%
[11]
  Weight change: -15%
[14]
  Days: 35
[12]
  Weight change: 3%

## O=C(Nc1ccc2[nH]c(/C=C/C(=O)N3CC(CCl)c4c3cc(O)c3ccccc43)cc2c1)c1cc2ccccc2[nH]1 (racemic)
[15]
  ILS at 498 mg/kg: 231%
[16]
  Weight change: -13%
[17]
  Weight change: 0%
[18]
  Survivors: 0
[19]
  ILS at 620 mg/kg: 147%
[6]
  No. of mice: Mice surviving 8/8
[7]
  IC50: 1 nM
[20]
  Survivors: 1
[8]
  Days: No death
[21]
  Survivors: 0
[22]
  Weight change: 0%
[23]
  ILS at 298 mg/kg: 157%

## CC(=O)Nc1ccc2[nH]c(C(=O)Nc3ccc4[nH]c(C(=O)N5CC(CCl)c6c5cc(O)c5ccccc65)cc4c3)cc2c1 (racemic)
[7]
  IC50: 2.5 nM

## O=C(Nc1ccc2[nH]c(C(=O)N3CC(CCl)c4c3cc(O)c3ccccc43)cc2c1)c1cc2cc(F)ccc2o1 (racemic)
[2]
  ILS at 45 mg/kg: 107%
[3]
  Survivors: 0
[4]
  ILS at 67 mg/kg: 147%
[24]
  Survivors: 0
[25]
  Weight change: 5%
[5]
  Survivors: 0
[7]
  IC50: 0.85 nM
[8]
  Days: No death
[9]
  Weight change: 5%
[26]
  ILS at 30 mg/kg: 67%
[12]
  Weight change: 0%
[27]
  No. of mice: Mice surviving 7/7

## COc1cccc2c1C(=O)c1c(O)c3c(c(O)c1C2=O)C[C@@](O)(C(=O)CO)C[C@@H]3O[C@H]1C[C@H](N)[C@H](O)[C@H](C)O1 [DOXORUBICIN]
[7]
  IC50: 179 nM
